By IC50 is commonly meant the concentration that inhibits the measured activity by half. The low end stands for greater potency in that assay, the high end for weaker potency in that assay. The inhibition is the drop in the measured response relative to a control, in per cent. Low readings indicate little suppression, high ones strong suppression.

The text below walks through data of ChEMBL document CHEMBL1130111, “The chemistry of pseudomonic acid. 18. Heterocyclic replacement of the alpha,beta-unsaturated ester: synthesis, molecular modeling, and antibacterial activity” (J Med Chem, 1997).

In experiment [1] the target is T1, Isoleucine--tRNA ligase (Staphylococcus aureus, UniProt P41972).
T1 sequence (P41972 whole entry): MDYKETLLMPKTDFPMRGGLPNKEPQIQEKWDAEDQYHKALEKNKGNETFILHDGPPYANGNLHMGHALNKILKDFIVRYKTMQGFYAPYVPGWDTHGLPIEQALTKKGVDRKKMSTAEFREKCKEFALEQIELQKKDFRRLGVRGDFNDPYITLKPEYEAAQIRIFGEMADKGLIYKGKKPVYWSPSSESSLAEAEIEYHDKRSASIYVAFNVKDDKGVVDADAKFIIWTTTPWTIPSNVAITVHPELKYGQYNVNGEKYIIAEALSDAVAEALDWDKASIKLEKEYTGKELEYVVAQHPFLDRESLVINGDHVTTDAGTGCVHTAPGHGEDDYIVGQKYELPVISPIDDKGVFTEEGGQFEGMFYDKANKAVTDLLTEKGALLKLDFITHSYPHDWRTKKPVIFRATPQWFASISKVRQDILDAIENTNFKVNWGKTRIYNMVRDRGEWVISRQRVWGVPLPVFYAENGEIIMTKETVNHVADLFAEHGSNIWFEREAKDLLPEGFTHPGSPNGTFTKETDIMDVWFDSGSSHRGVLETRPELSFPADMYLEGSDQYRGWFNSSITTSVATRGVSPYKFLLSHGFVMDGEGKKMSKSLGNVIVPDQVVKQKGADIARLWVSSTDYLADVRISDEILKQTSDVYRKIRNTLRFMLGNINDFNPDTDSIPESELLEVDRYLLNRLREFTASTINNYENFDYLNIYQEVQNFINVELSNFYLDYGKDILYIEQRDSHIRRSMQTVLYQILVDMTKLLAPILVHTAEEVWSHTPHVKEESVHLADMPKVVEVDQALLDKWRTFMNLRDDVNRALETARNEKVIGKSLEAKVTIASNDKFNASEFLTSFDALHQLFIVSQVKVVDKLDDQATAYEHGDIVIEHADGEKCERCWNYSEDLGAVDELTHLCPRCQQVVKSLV
As to the kind of experiment: (§1) Inhibition concentration against Isoleucyl-tRNA synthetase from Staphylococcus aureus NCTC 6571. A digest of the protocol:
(§2)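 IRS extracted from S. aureus grown to late stationary phase in shake flasks (Nutrient Broth No. 2). Cells were sonicated with lysostaphin, DNase-treated, dialysed against 20 mM Tris-HCl pH 8 with 5 mM MgCl2 and 2 mM DTT, then ultracentrifuged. Compound was preincubated with enzyme 5 min. Charging of E. coli tRNA with 4.8 µM [U-14C]-isoleucine and 5 mg/mL ATP was run 10 min at 37 °C. IC50 taken as 50% inhibition of 14C-Ile incorporation.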

In a further experiment the test system is Staphylococcus aureus. In words: minimum inhibitory concentration (MIC) against Staphylococcus aureus NCTC 6571. In kind it is functional. A digest of the protocol:
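Agar dilution MIC in blood agar base with 5% chocolated horse blood. Inoculum was an overnight nutrient broth culture, about 10^6 CFU per spot. Plates were incubated 18-24 h at 37 °C. MIC taken as the lowest concentration fully inhibiting growth.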

The target of experiment [2] is T2, Isoleucine--tRNA ligase (Staphylococcus aureus) (UniProt P41972).
T2 sequence (whole entry): T1 sequence (P41972 whole entry)
The experiment is described as §1. The settings on record: concentration not given here. The gist of the method:
as §2

Experiment [3] deals with T1, Isoleucine--tRNA ligase. In words: Inhibition concentration against isoleucyl tRNA synthetase from Staphylococcus aureus NCTC 6571. The gist of the method: as §2

The compound `C[C@H]([C@@H]1O[C@H]1C[C@H]1CO[C@@H](Cc2cnc(-c3ccccc3)o2)[C@H](O)[C@@H]1O)[C@H](C)O` showed an IC50 on Isoleucine--tRNA ligase [1] of 4.71 nM. This compound returned an MIC with Staphylococcus aureus of 2 ug m1 l-1.
In experiment [2], `C[C@H]([C@@H]1O[C@H]1C[C@H]1CO[C@@H](Cc2ncc(-c3ccccc3)o2)[C@H](O)[C@@H]1O)[C@H](C)O` came in with an inhibition of 0%. The MIC with Staphylococcus aureus is given as >64 ug m1 l-1.
For the compound `C[C@H]([C@@H]1O[C@H]1C[C@H]1CO[C@@H](Cc2csc(-c3ccccc3)n2)[C@H](O)[C@@H]1O)[C@H](C)O`, the IC50 on Isoleucine--tRNA ligase [3] was 14.3 nM. For the same compound, in the experiment with Staphylococcus aureus, the MIC is on record as >64 ug m1 l-1.
In the case of `C[C@H]([C@@H]1O[C@H]1C[C@H]1CO[C@@H](Cc2cc(-c3ccccc3)on2)[C@H](O)[C@@H]1O)[C@H](C)O`, in experiment [2], the inhibition stood at 17%. For the same compound, in the experiment on Staphylococcus aureus, the MIC is given as >64 ug m1 l-1.
`C[C@H]([C@@H]1O[C@H]1C[C@H]1CO[C@@H](Cc2nnc(-c3ccccc3)o2)[C@H](O)[C@@H]1O)[C@H](C)O` had a half-maximal inhibitory concentration (IC50) against Isoleucine--tRNA ligase [1] of 5.19 nM. The same compound returned an MIC against Staphylococcus aureus of 8 ug m1 l-1.
The corresponding values for `C[C@H]([C@@H]1O[C@H]1C[C@H]1CO[C@@H](Cc2nc(-c3ccccc3)no2)[C@H](O)[C@@H]1O)[C@H](C)O` are 1.73 nM and 4 ug m1 l-1.
For `C[C@H]([C@@H]1O[C@H]1C[C@H]1CO[C@@H](Cc2cc(-c3ccccc3)no2)[C@H](O)[C@@H]1O)[C@H](C)O` the same measures were 13.1 nM and 4 ug m1 l-1.
For `C/C(=C\C(=O)OCCCCCCCCC(=O)O)C[C@@H]1OC[C@H](C[C@@H]2O[C@H]2[C@@H](C)[C@H](C)O)[C@@H](O)[C@H]1O` [MUPIROCIN] the same measures were 1.7 nM and 0.13 ug m1 l-1.
In the case of `CCOC(=O)/C=C(\C)C[C@@H]1OC[C@H](C[C@@H]2O[C@H]2[C@@H](C)[C@H](C)O)[C@@H](O)[C@H]1O`, half-maximal inhibition at Isoleucine--tRNA ligase [1] (IC50) required 2.95 nM. This compound came in with an MIC in the experiment with Staphylococcus aureus of 0.5 ug m1 l-1.
The corresponding values for `C[C@H]([C@@H]1O[C@H]1C[C@H]1CO[C@@H](Cn2nnc(-c3ccccc3)n2)[C@H](O)[C@@H]1O)[C@H](C)O` are 8.9 nM and 8 ug m1 l-1.
